# Assay outcomes from PubChem.
# Compounds with a hit are over-represented: about 1.8% of the library has one in this group of screens.
# PG9 binder: binders of HIV-1 gp120 antibody PG9, primary screen, biochemical, TR-FRET. HIV-1 gp120 / PG9 antibody interaction. TR-FRET gp120-PG9 antibody binding. inhibition, % at 6.7 µM. 360,000 tested, 0.43% active; in the data active means inhibition above about 8.5%
# Rev-erbA mod: modulators of Rev-erb alpha DNA binding, primary screen, biochemical, FITC-DNA, fluorescence polarization, uHTS; Nuclear receptor subfamily 1 group D member 1 (Homo sapiens), P20393; Rev-erbα–FITC-DNA binding, 90 min; activity, % at 10 µM; 370,000 tested, 0.79% active;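 active means activity above about 14%, limit read from the data; passing the limit was not always enough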;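 further: 0% = DMSO wells with 35 nM protein and 100% = DMSO wells with 750 nM protein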
# Rin1-Abl PPI inh: inhibitors of Rin1-Abl protein binding, primary screen, biochemical, TR-FRET. Tyrosine-protein kinase ABL1 (Homo sapiens) + Ras and Rab interactor 1 (Homo sapiens), …. inhibition, % at 7.35 µM. 360,000 tested, 0.4% active; in the data active means inhibition above about 5%, passing the limit was not always enough
# TbMetRS inhib: T. brucei MetRS inhibitors, primary screen, biochemical, luminescence; 360,000 tested, 0.4% active; purified T. brucei MetRS, ATP depletion, Kinase-Glo luminescence; inhibition, % at 11.9 µM; methionyl-tRNA synthetase (Trypanosoma brucei brucei);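 active means inhibition above a per-plate cutoff of the control wells' mean inhibition plus 3 SD, cut at about 5.5% in these data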;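 further: 0% = DMSO wells median and 100% = median of wells with control inhibitor compound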
#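 Assay system: T. brucei methionyl-tRNA synthetase, purified | Medium: HEPES buffer with MgCl2, KCl, DTT, spermine, BSA, pyrophosphatase | Compound: 11.9 µM single point | Incubation: 15 min enzyme-compound preincubation, 2 h reaction, 10 min detection, 25 °C | Measured by: Kinase-Glo luciferase luminescence reporting remaining unconsumed ATP | Measure: % inhibition normalized to control-well medians | Replication: Singlicate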
# PG9 binder conf: binders of anti-gp120 antibody PG9, confirmation, biochemical, TR-FRET | inhibition, % at 6.7 µM | shares compounds with PG9 binder | AID 651571, 2012 | TR-FRET PG9 antibody binding | 1,500 tested, 90% active; in the data active means inhibition above about 9%
# PGV04 counter: binders of control antibody PGV04, counter-screen for PG9 antibody binder project, biochemical, TR-FRET, distinct HIV envelope site | shares compounds with PG9 binder | TR-FRET PGV04 antibody-gp120 binding | inhibition, % at 6.7 µM | 1,500 tested, 95% active; in the data active means inhibition above about 9.5%
# PG9 bind DR: small-molecule binders of antibody PG9, dose response, biochemical, TR-FRET, HIV-1 gp120 antibody; TR-FRET PG9 antibody-gp120 binding inhibition; IC50, µM; shares compounds with PG9 binder; 95 tested, under 10 active; in the data active means IC50 below about 10 µM
# PGV04 DR counter: binders of control antibody PGV04, dose response, counter-screen for PG9 antibody binder project, biochemical, TR-FRET, distinct HIV envelope site | shares compounds with PG9 binder | TR-FRET binding to control antibody PGV04 | IC50, µM | 95 tested, 20% active | AID 651937, 2012
# PG126 binding DR: binders of control antibody PG126, dose response, counter-screen for PG9 antibody binder project, biochemical, TR-FRET, distinct HIV envelope site; shares compounds with PG9 binder; TR-FRET binding to antibody PG126, counterscreen; IC50, µM; 95 tested, 20% active; AID 651939, 2012
# * hit, by the source's call; i = inactive; . = no result shown. Unless noted, no stated cut-off is given here; in the data, active means IC50 below about 9 µM; inactive means the rest.
SMILES,PG9 binder,Rev-erbA mod,Rin1-Abl PPI inh,TbMetRS inhib,PG9 binder conf,PGV04 counter,others
CCCc1cc(=O)[nH]c(SCC(=O)Nc2ccc3ccccc3c2)n1,0.7,8.7,4.2,-0.1,.,.,
CCOc1ccc2c(c1)OC(c1ccccc1)(C(F)(F)F)NC2=O (configuration not stated),-2.1,7.9,5.1,-0.1,.,.,
CC(=O)Nc1ccc(NC(=O)C(C)c2cccc(C(=O)c3ccccc3)c2)cc1 (configuration not stated),-0.6,-3.0,-1.4,-0.1,.,.,
COC(=O)C1=C(C)N(C)C(=NCc2cccc(C(F)(F)F)c2)NC1c1ccc(Cl)cc1 (configuration not stated),-0.2,7.2,.,.,.,.,
O=c1cc(-c2ccccc2)oc2ccc3ccccc3c12,15.2*,12.6,-4.8,0.0,16.2*,24.0*,
O=C(c1ccc(NS(=O)(=O)c2ccccc2)cc1)N1CCN(Cc2ccc3c(c2)OCO3)CC1,10.9*,1.6,0.3,-0.5,6.2,7.2,
CON(C)S(=O)(=O)c1ccc2c(c1)N(Cc1ccc(C)cc1)C(=O)C1CCCN21 (configuration not stated),10.3*,12.5,-1.3,-0.6,18.6*,26.6*,
Cc1cc(C)c(OCC(=O)Nc2ccc3c(c2)OCO3)cc1C,17.8*,6.8,-2.2,-0.3,20.4*,24.4*,
CC(=O)N1c2ccc(S(=O)(=O)NCC3CCC(C(=O)NCc4ccco4)CC3)cc2CC1C (configuration not stated),-0.1,-4.8,-2.0,0.1,.,.,
COc1ccc(C(=O)Nc2ccccc2C(=O)N(Cc2ccco2)C(C(N)=O)C(C)C)cc1 (configuration not stated),9.9*,23.8,0.5,-0.3,19.2*,15.7*,PG9 bind DR=>67;PGV04 DR counter=i;PG126 binding DR=>67
CCOc1ccc(NC(=O)C2CC(=O)N(C)C(=Nc3ccc4c(c3)OCO4)S2)cc1 (configuration not stated),0.7,-3.8,-1.5,-0.5,.,.,
C[C@H](CO)N1C[C@H](C)[C@@H](CN(C)C(=O)Nc2ccc(C(F)(F)F)cc2)OCc2cn(nn2)CCCC1=O,1.6,3.9,.,.,.,.,
Cc1cc(C)c2c(=N)c3ccccc3n(CCCCCCCCn3c4ccccc4c(=N)c4c(C)cc(C)nc43)c2n1,9.7*,-28.0,-2.2,-0.3,28.0*,33.0*,
Cc1ccc(NC(=O)CSc2nnc(Cc3ccccc3)o2)cc1,0.8,1.8,5.7,-0.1,.,.,
CCOC(=O)[C@@]12CN(C(=O)OC(C)(C)C)CC=C1N(Cc1ccc(OC)cc1)C(=O)[C@H]2CC(=O)NCC1CCCCC1,.,0.0,.,.,.,.,
COc1ccccc1NC(=O)c1ccc(NC(=O)Cc2n[nH]c(=O)c3ccccc23)cc1,10.9*,3.9,3.9,-0.3,12.1*,18.5*,
COc1ccc(C(=O)N=c2sc3ccccc3n2C)cc1OC,-1.0,-8.5,-1.3,-0.9,.,.,
CCc1cc(C(=O)Cc2cnn(-c3ccccc3)c2)c(O)cc1O,-0.4,3.4,-2.3,-1.6,.,.,
CC(=O)c1sc(C(C)(C)C)cc1NC(=O)c1ccccc1C(=O)O,48.2*,-4.3,-85.4,0.3,57.4*,64.7*,
O=C(O)c1ccccc1NC(=S)NC(=O)c1sc2ccccc2c1Cl,9.8*,8.2,-65.4,-0.2,16.8*,18.6*,
CCOC(=O)CCc1c(C)c(C#N)c2nc3ccccc3n2c1-n1cnc2ccccc21,17.3*,19.4,-0.3,-1.0,22.0*,26.5*,
CN1C(=O)c2cc(NC(=O)Nc3ccccc3)ccc2OC[C@H]2O[C@@H](CC(=O)Nc3cc(F)ccc3F)CC[C@@H]21,.,8.7,.,.,.,.,
CCOC(=O)Cn1c(=NC(=O)CC)sc2c(C)cc(C)cc21,11.5*,1.9,0.2,-0.8,14.8*,23.2*,
O=C(NC1CCCCN(Cc2cccc(F)c2)C1=O)c1ccc(F)cc1 (configuration not stated),.,-3.8,.,.,.,.,
Cc1ccc(C)c2[nH]c(=O)c(C(c3nnnn3CCc3ccccc3)N3CCOCC3)cc12 (configuration not stated),-1.4,1.0,1.1,-1.9,.,.,
SMILES,PG9 binder,Rev-erbA mod,Rin1-Abl PPI inh,TbMetRS inhib,PG9 binder conf,PGV04 counter,others
CCSc1nnc(NC(=O)C(Cc2ccccc2)n2cccc2)s1 (configuration not stated),10.0*,12.6,-5.1,0.0,20.8*,20.6*,PG9 bind DR=>67;PGV04 DR counter=i;PG126 binding DR=>22.3
Cc1cc(NC(=O)CSc2nc(-c3cccs3)cc(C(F)(F)F)n2)no1,24.3*,10.4,4.6,-1.7,34.1*,42.5*,
CC(=O)c1ccc(NC(=O)CCc2nc3sc4c(c3c(=O)[nH]2)CCCC4)cc1,11.4*,12.5,-3.4,-0.2,22.6*,32.6*,
CCOC(=O)c1ccccc1NC(=O)/C=C/c1cc(OC)c(OC)c(OC)c1,22.1*,1.4,-2.6,-1.2,19.1*,23.8*,
CCC1(O)C(=O)OCc2c1cc1n(c2=O)Cc2cc3cc(O)ccc3nc2-1 (configuration not stated),19.3*,-0.4,-7.8,-0.9,15.7*,31.5*,
NC(=O)c1c(N)[nH]c(C(=O)c2ccccc2)c1-c1ccccn1,.,-1.7,.,.,.,.,
CCc1cccc(CC)c1NC(=O)Cn1c(-c2ccccc2Cl)nc2ccccc21,17.0*,1.2,-0.8,-1.0,18.9*,24.7*,
CC1(C)Cc2nc3sc4c(SCC(=O)NCc5ccccc5)ncnc4c3cc2CO1,48.4*,-2.8,-252.1,0.1,86.2*,87.9*,
CN(CCCC1CCCC1)C(=O)CCc1nnc(-c2ccccc2)o1,0.1,-0.9,0.5,-0.7,.,.,
CCc1ccc(NC(=O)Cn2cnc3sc(C)c(S(=O)(=O)N4CCOCC4)c3c2=O)cc1,-0.8,1.2,-0.2,-0.9,.,.,
O=C(NC1CCCCC1)C(c1ccccc1F)n1c(=O)c(-c2cc3ccccc3[nH]2)nc2ccccc21 (configuration not stated),2.0,0.5,.,-0.3,.,.,
O=c1[nH]c(SCc2nc3ccccc3c(=O)n2-c2ccccc2)nc2ccccc12,13.0*,5.0,0.2,0.3,21.7*,27.5*,
